# The source made the active and inactive calls. The calls are words filed in the database; no cut-off is given here.
# Molecular target: T1, Gastric inhibitory polypeptide receptor (Homo sapiens, UniProt P48546)
# T1 sequence (P48546 whole entry): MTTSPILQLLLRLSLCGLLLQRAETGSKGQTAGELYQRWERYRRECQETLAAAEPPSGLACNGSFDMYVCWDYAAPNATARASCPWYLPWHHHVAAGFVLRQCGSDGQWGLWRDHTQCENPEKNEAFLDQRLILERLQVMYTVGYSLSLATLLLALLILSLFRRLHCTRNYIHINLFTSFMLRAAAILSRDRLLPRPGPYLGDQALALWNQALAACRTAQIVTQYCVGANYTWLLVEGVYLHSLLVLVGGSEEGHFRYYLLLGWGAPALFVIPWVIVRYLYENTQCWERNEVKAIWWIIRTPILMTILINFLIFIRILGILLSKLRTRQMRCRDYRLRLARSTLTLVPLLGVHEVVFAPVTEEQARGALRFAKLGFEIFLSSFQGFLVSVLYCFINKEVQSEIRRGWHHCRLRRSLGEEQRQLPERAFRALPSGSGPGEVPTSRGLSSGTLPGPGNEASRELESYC
# Experiment: Displacement of [125I]porcine GIP from human recombinant GIPR receptor expressed in BHK cells by scintillation proximity assay
# Assay type: cell-based
# Conditions: not given
row,IC50 [nM],SMILES
1,830,O=C(O)CCNC(=O)c1ccc(CN(c2ccc3c(c2)CCCC3)c2nc(-c3ccc(Cl)c(Cl)c3)cs2)cc1
2,721,CC(C)(C)c1ccc(-c2csc(N(Cc3ccc(C(=O)NCCC(=O)O)cc3)c3ccc(C4=CCCCC4)cc3)n2)cc1
3,729,CC(C)(C)c1ccc(-c2csc(N(Cc3ccc(C(=O)NCCC(=O)O)cc3)c3ccc(C(C)(C)C)cc3)n2)cc1

# Molecular target: T2, Glucagon receptor (Homo sapiens, UniProt P47871)
# Experiment: Binding affinity to human recombinant glucagon receptor expressed in BHK cells by membrane filter assay
# Assay type: cell-based
# Conditions: not given
# T2 sequence (P47871 whole entry): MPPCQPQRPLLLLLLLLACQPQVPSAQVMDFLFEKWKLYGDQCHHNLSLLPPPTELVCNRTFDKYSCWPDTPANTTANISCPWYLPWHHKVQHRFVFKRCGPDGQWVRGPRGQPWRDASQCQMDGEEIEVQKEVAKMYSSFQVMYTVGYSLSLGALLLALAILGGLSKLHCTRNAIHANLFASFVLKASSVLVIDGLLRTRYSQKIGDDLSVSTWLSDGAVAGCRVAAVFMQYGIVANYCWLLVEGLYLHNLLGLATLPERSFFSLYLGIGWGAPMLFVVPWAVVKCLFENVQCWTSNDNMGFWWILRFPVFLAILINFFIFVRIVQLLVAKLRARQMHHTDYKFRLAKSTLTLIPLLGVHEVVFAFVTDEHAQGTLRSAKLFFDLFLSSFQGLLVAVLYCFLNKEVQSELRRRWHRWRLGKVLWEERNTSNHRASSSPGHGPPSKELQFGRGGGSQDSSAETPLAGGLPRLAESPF
row,IC50 [nM],SMILES
1,54,O=C(O)CCNC(=O)c1ccc(CN(c2ccc3c(c2)CCCC3)c2nc(-c3ccc(Cl)c(Cl)c3)cs2)cc1

# Test system: not listed separately
# Experiment: Oral bioavailability in fasted Beagle dog at 0.5 mg/kg
# Assay type: ADME, organism-based, Canis lupus familiaris
# Conditions: in vivo
# Method in brief: (§1)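 Separate intravenous and peroral dosing arms per compound, with plasma concentration followed against time. Oral bioavailability (F_po) is reported per compound together with the intravenous half-life and clearance. The dose used for each arm is listed per compound.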
row,bioavailability [%],SMILES
1,92,O=C(O)CCNC(=O)c1ccc(CN(c2ccc3c(c2)CCCC3)c2nc(-c3ccc(Cl)c(Cl)c3)cs2)cc1

# Molecular target: not listed separately
# Experiment: Binding affinity to glucagon receptor in dog liver membrane by membrane filter assay
# Assay type: cell membranes, Canis lupus familiaris
# Conditions: not given
row,IC50 [nM],SMILES
1,81,O=C(O)CCNC(=O)c1ccc(CN(c2ccc3c(c2)CCCC3)c2nc(-c3ccc(Cl)c(Cl)c3)cs2)cc1

# Molecular target: not listed separately
# Experiment: Binding affinity to glucagon receptor in pig liver membrane by membrane filter assay
# Assay type: cell membranes, Sus scrofa
# Conditions: not given
row,IC50 [nM],SMILES
1,3300,O=C(O)CCNC(=O)c1ccc(CN(c2ccc3c(c2)CCCC3)c2nc(-c3ccc(Cl)c(Cl)c3)cs2)cc1

# Test system: not listed separately
# Experiment: Cmax in fasted Beagle dog at 0.25 mg/kg, iv and 0.5 mg/kg, po
# Assay type: ADME, organism-based, Canis lupus familiaris
# Conditions: in vivo
# Method in brief: (§2)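 Dogs were dosed at 0.25 mg/kg iv and 0.5 mg/kg po, and plasma concentration was followed over time. Half-life came from the iv arm; clearance, Cmax and Tmax were also derived.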
row,Cmax [ng/mL],SMILES
1,1190,O=C(O)CCNC(=O)c1ccc(CN(c2ccc3c(c2)CCCC3)c2nc(-c3ccc(Cl)c(Cl)c3)cs2)cc1

# Test system: not listed separately
# Experiment: Oral bioavailability in fasted Sprague-Dawley rat at 3.15 mg/kg by HTLC-MS/MS analysis
# Assay type: ADME, organism-based
# Conditions: in vivo
# Method in brief: as §1
row,bioavailability [%],SMILES
1,36,O=C(O)CCNC(=O)c1ccc(CN(c2ccc3c(c2)CCCC3)c2nc(-c3ccc(Cl)c(Cl)c3)cs2)cc1
2,2,CC(C)(C)c1ccc(-c2csc(N(Cc3ccc(C(=O)NCCC(=O)O)cc3)c3ccc(C4=CCCCC4)cc3)n2)cc1

# Test system: not listed separately
# Experiment: Tmax in fasted Sprague-Dawley rat at 1.6 mg/kg, iv and 3.15 mg/kg, po by HTLC-MS/MS analysis
# Assay type: ADME, organism-based
# Conditions: in vivo
# Method in brief: (§3)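 Plasma concentration–time profiles were recorded after separate intravenous and peroral dosing at the per-compound doses listed. T_max is reported in min alongside C_max (ng/mL), intravenous half-life and clearance ((mL/min)/kg).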
row,Tmax [h],SMILES
1,1,O=C(O)CCNC(=O)c1ccc(CN(c2ccc3c(c2)CCCC3)c2nc(-c3ccc(Cl)c(Cl)c3)cs2)cc1
2,1.5,CC(C)(C)c1ccc(-c2csc(N(Cc3ccc(C(=O)NCCC(=O)O)cc3)c3ccc(C4=CCCCC4)cc3)n2)cc1

# Test system: not listed separately
# Experiment: Tmax in fasted Beagle dog at 0.25 mg/kg, iv and 0.5 mg/kg, po
# Assay type: ADME, organism-based, Canis lupus familiaris
# Conditions: in vivo
# Method in brief: as §3
row,Tmax [h],SMILES
1,0.85,O=C(O)CCNC(=O)c1ccc(CN(c2ccc3c(c2)CCCC3)c2nc(-c3ccc(Cl)c(Cl)c3)cs2)cc1

# Molecular target: not listed separately
# Experiment: Binding affinity to glucagon receptor in monkey liver membrane by membrane filter assay
# Assay type: cell membranes, Macaca mulatta
# Conditions: not given
row,IC50 [nM],SMILES
1,55,O=C(O)CCNC(=O)c1ccc(CN(c2ccc3c(c2)CCCC3)c2nc(-c3ccc(Cl)c(Cl)c3)cs2)cc1

# Molecular target: T1, Gastric inhibitory polypeptide receptor
# Experiment: Binding affinity to human recombinant GIPR expressed in BHK cells by membrane filter assay
# Assay type: cell-based
# Conditions: not given
row,IC50 [nM],SMILES
1,390,O=C(O)CCNC(=O)c1ccc(CN(c2ccc3c(c2)CCCC3)c2nc(-c3ccc(Cl)c(Cl)c3)cs2)cc1

# Molecular target: not listed separately
# Experiment: Binding affinity to glucagon receptor in rabbit liver membrane by membrane filter assay
# Assay type: cell membranes, Oryctolagus cuniculus
# Conditions: not given
row,IC50 [nM],SMILES
1,1900,O=C(O)CCNC(=O)c1ccc(CN(c2ccc3c(c2)CCCC3)c2nc(-c3ccc(Cl)c(Cl)c3)cs2)cc1

# Species on record: Homo sapiens
# Experiment: Selectivity ratio of IC50 for human recombinant glucagon receptor to IC50 for human recombinant GIPR
# Conditions: not given
# Method in brief: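 Competition binding of compounds to recombinant human glucagon and GIP receptors on BHK cell membranes, run in parallel as a scintillation proximity assay and, for selected compounds, as a membrane filtration assay.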
row,fold change (FC),SMILES
1,5,O=C(O)CCNC(=O)c1ccc(CN(c2ccc3c(c2)CCCC3)c2nc(-c3ccc(Cl)c(Cl)c3)cs2)cc1
2,5,CC(C)(C)c1ccc(-c2csc(N(Cc3ccc(C(=O)NCCC(=O)O)cc3)c3ccc(C4=CCCCC4)cc3)n2)cc1
3,5,CC(C)(C)c1ccc(-c2csc(N(Cc3ccc(C(=O)NCCC(=O)O)cc3)c3ccc(C(C)(C)C)cc3)n2)cc1

# Species on record: Homo sapiens
# Experiment: Selectivity for human recombinant glucagon receptor over human GLP1R
# Conditions: not given
row,fold change (FC),SMILES
1,> 50,O=C(O)CCNC(=O)c1ccc(CN(c2ccc3c(c2)CCCC3)c2nc(-c3ccc(Cl)c(Cl)c3)cs2)cc1
2,> 50,CC(C)(C)c1ccc(-c2csc(N(Cc3ccc(C(=O)NCCC(=O)O)cc3)c3ccc(C4=CCCCC4)cc3)n2)cc1
3,> 50,CC(C)(C)c1ccc(-c2csc(N(Cc3ccc(C(=O)NCCC(=O)O)cc3)c3ccc(C(C)(C)C)cc3)n2)cc1

# Test system: Hepatocyte
# Experiment: Inhibition of glucagon-stimulated glucose production in rat primary hepatocytes
# Assay type: functional, cell-based
# Conditions: not given
row,SMILES,inhibition
1,O=C(O)CCNC(=O)c1ccc(CN(c2ccc3c(c2)CCCC3)c2nc(-c3ccc(Cl)c(Cl)c3)cs2)cc1,inactive

# Test system: not listed separately
# Experiment: Half life in fasted Sprague-Dawley rat plasma at 1.6 mg/kg, iv by HTLC-MS/MS analysis
# Assay type: ADME, organism-based
# Parameters: dose 1.6 mg/kg, route intravenous
# Conditions: not given
# Method in brief: (§4)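 Rats were dosed intravenously and perorally in separate arms, and plasma concentration-time profiles were obtained. Half-life was taken from the iv arm. Clearance, oral bioavailability, Cmax and Tmax were derived from the profiles.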
row,half-life [h],SMILES
1,1.73,O=C(O)CCNC(=O)c1ccc(CN(c2ccc3c(c2)CCCC3)c2nc(-c3ccc(Cl)c(Cl)c3)cs2)cc1
2,0.5,CC(C)(C)c1ccc(-c2csc(N(Cc3ccc(C(=O)NCCC(=O)O)cc3)c3ccc(C4=CCCCC4)cc3)n2)cc1

# Test system: not listed separately
# Experiment: Clearance in fasted Beagle dog at 0.25 mg/kg, iv and 0.5 mg/kg, po
# Assay type: ADME, organism-based, Canis lupus familiaris
# Conditions: in vivo
# Method in brief: as §2
row,clearance [mL/min/kg],SMILES
1,1.44,O=C(O)CCNC(=O)c1ccc(CN(c2ccc3c(c2)CCCC3)c2nc(-c3ccc(Cl)c(Cl)c3)cs2)cc1

# Test system: not listed separately
# Experiment: Clearance in fasted Sprague-Dawley rat at 1.6 mg/kg, iv and 3.15 mg/kg, po by HTLC-MS/MS analysis
# Assay type: ADME, organism-based
# Conditions: in vivo
# Method in brief: as §4
row,clearance [mL/min/kg],SMILES
1,5,O=C(O)CCNC(=O)c1ccc(CN(c2ccc3c(c2)CCCC3)c2nc(-c3ccc(Cl)c(Cl)c3)cs2)cc1
2,39,CC(C)(C)c1ccc(-c2csc(N(Cc3ccc(C(=O)NCCC(=O)O)cc3)c3ccc(C4=CCCCC4)cc3)n2)cc1

# Test system: Hepatocyte
# Experiment: Inhibition of glucagon-stimulated glucose production in human primary hepatocytes preincubated for 10 mins before glucagon addition by NADH-linked hexokinase assay
# Assay type: functional, cell-based
# Conditions: not given
# Method in brief: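 Cultured primary human hepatocytes were preincubated with compound for 10 min, then glycogenolysis was induced with 5 nM glucagon for 60 min. Glucose in the medium was measured against basal glycogenolysis. Albumin was present in the assay medium. IC50 was calculated from four experiments, mean ± SEM.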
row,SMILES,IC50 [nM]
1,O=C(O)CCNC(=O)c1ccc(CN(c2ccc3c(c2)CCCC3)c2nc(-c3ccc(Cl)c(Cl)c3)cs2)cc1,4000

# Molecular target: Glucagon receptor (Mus musculus, UniProt Q61606)
# Experiment: Binding affinity to glucagon receptor in mouse liver membrane by membrane filter assay
# Assay type: cell membranes
# Conditions: not given
# Glucagon receptor (Mus musculus, UniProt Q61606), sequence (Q61606 whole entry): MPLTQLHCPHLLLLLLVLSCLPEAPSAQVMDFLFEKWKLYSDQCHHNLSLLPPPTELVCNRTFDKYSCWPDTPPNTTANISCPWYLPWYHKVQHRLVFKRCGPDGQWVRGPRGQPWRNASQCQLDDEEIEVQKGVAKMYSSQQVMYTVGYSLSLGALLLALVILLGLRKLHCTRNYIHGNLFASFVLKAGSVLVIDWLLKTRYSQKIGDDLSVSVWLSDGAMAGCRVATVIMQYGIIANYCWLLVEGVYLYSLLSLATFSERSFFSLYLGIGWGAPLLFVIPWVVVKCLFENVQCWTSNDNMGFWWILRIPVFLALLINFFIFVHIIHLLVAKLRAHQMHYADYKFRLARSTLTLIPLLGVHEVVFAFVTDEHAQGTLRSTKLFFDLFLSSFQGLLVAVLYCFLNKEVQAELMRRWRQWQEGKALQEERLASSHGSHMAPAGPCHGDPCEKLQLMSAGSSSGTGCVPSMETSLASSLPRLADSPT
row,IC50 [nM],SMILES
1,452,O=C(O)CCNC(=O)c1ccc(CN(c2ccc3c(c2)CCCC3)c2nc(-c3ccc(Cl)c(Cl)c3)cs2)cc1

# Molecular target: Glucagon receptor (Rattus norvegicus, UniProt P30082)
# Experiment: Binding affinity to glucagon receptor in rat liver membrane by membrane filter assay
# Assay type: cell membranes
# Conditions: not given
# Glucagon receptor (Rattus norvegicus, UniProt P30082), sequence (P30082 whole entry): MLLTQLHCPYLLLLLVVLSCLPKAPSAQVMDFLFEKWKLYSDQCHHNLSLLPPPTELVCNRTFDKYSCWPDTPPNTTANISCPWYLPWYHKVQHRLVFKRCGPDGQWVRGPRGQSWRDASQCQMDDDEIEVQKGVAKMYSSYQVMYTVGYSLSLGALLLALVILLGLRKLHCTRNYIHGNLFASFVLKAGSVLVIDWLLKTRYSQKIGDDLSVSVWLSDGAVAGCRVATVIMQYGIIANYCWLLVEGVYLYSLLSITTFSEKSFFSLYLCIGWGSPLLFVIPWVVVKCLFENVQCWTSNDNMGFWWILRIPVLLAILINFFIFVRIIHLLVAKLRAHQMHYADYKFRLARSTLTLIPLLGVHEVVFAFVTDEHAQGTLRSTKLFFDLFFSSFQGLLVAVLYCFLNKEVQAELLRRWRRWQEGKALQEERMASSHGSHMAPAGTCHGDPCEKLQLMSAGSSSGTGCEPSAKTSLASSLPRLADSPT
row,IC50 [nM],SMILES
1,1600,O=C(O)CCNC(=O)c1ccc(CN(c2ccc3c(c2)CCCC3)c2nc(-c3ccc(Cl)c(Cl)c3)cs2)cc1

# Molecular target: T2, Glucagon receptor
# Experiment: Displacement of [125I]porcine glucagon from human recombinant glucagon receptor expressed in BHK cells by scintillation proximity assay
# Assay type: cell-based
# Conditions: not given
row,IC50 [nM],SMILES
1,79,O=C(O)CCNC(=O)c1ccc(CN(c2ccc3c(c2)CCCC3)c2nc(-c3ccc(Cl)c(Cl)c3)cs2)cc1
2,118,CC(C)(C)c1ccc(-c2csc(N(Cc3ccc(C(=O)NCCC(=O)O)cc3)c3ccc(C4=CCCCC4)cc3)n2)cc1
3,315,CC(C)(C)c1ccc(-c2csc(N(Cc3ccc(C(=O)NCCC(=O)O)cc3)c3ccc(C(C)(C)C)cc3)n2)cc1

# Test system: not listed separately
# Experiment: Cmax in fasted Sprague-Dawley rat at 1.6 mg/kg, iv and 3.15 mg/kg, po by HTLC-MS/MS analysis
# Assay type: ADME, organism-based
# Conditions: in vivo
# Method in brief: as §4
row,Cmax [ng/mL],SMILES
1,1180,O=C(O)CCNC(=O)c1ccc(CN(c2ccc3c(c2)CCCC3)c2nc(-c3ccc(Cl)c(Cl)c3)cs2)cc1
2,13,CC(C)(C)c1ccc(-c2csc(N(Cc3ccc(C(=O)NCCC(=O)O)cc3)c3ccc(C4=CCCCC4)cc3)n2)cc1

# Test system: not listed separately
# Experiment: Half life in fasted Beagle dog at 0.25 mg/kg, iv
# Assay type: ADME, organism-based, Canis lupus familiaris
# Parameters: dose 0.25 mg/kg, route intravenous
# Conditions: in vivo
# Method in brief: as §2
row,half-life [h],SMILES
1,2.07,O=C(O)CCNC(=O)c1ccc(CN(c2ccc3c(c2)CCCC3)c2nc(-c3ccc(Cl)c(Cl)c3)cs2)cc1

# From ChEMBL document CHEMBL1138494, “Human glucagon receptor antagonists with thiazole cores. A novel series with superior pharmacokinetic properties” (J Med Chem, 2009)
